AHR activator = AHR activators, primary screen, cell-based, luminescence, luciferase reporter, human; AHR-responsive luciferase reporter cells; activation, % at 5 µM; 2.5% of 320,000 active; AID 2796, 2010; in the data active means activation above about 47%;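 further: 0% = vehicle wells and 100% = reference agonist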
CR mimetic SO = reduction of superoxide in aged yeast, primary screen, HTS | 0.18% of 330,000 active | S. cerevisiae aged cells, superoxide DHE fluorescence; stronger effect = lower value | superoxide response (% of plate mean), % at 10 µM;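 active means superoxide response under a set limit, about three screen SD below normal, cut at about 65% in these data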;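 further: yeast aged for seven days with compound at 30 °C before DHE staining; 100% = average MFI of all compound-treated wells on the plate with controls excluded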
SMARCA2 act = SMARCA2 (BRM) function activators, primary screen, cell-based, luminescence, high throughput; 1% of 370,000 active; activation, % at 9.1 µM; MG213 cells, MMTV-luciferase reporter, dexamethasone, overnight; in the data active means activation above about 7.8%;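 further: 0% = vehicle wells and 100% = reference activator wells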
SR-BI DiI inh = inhibitors of SR-BI mediated HDL lipid uptake, primary screen, ldlA[mSR-BI] cells, fluorescence, single point | AID 488896, 2010 | 0.96% of 320,000 active | ldlA[mSR-BI] CHO cells, DiI-HDL uptake fluorescence, 3 h | inhibition, % at 12.5 µM;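 active means mean replicate inhibition of at least 70% and a set share of replicates each scoring 70 or more; inconclusive means meets just one of the two criteria; inactive means fails both criteria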;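 further: 0% = median of neutral control wells and 100% = median of positive control wells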
Target sequence (Q61009 whole entry, looked up): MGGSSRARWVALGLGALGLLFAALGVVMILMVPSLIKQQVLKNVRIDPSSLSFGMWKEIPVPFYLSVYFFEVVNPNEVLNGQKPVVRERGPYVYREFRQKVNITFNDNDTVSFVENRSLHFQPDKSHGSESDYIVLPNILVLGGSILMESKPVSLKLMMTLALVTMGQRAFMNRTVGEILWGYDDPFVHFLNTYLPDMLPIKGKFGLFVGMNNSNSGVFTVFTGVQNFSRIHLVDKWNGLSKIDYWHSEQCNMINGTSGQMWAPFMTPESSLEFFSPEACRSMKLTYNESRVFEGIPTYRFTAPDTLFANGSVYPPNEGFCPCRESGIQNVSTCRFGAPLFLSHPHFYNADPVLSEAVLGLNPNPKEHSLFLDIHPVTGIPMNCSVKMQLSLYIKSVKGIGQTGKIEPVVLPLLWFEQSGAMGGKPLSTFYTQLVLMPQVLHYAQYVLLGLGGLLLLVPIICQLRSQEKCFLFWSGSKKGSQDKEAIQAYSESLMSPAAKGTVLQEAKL
Hep lipid drop = inhibitors of hepatocyte lipid droplet formation, primary screen, imaging, high-throughput imaging, BODIPY stain; AML12 mouse hepatocytes, oleate lipid droplets; inhibition, % at 6.5 µM; 0.4% of 240,000 active; AID 1656, 2009;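 active means lipid droplet intensity inhibited by at least 50%, with more than 500 cells counted; inconclusive means wells with under 300 cells, treated as cytotoxic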
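Test system: AML12 hepatocytes (mouse); reagent: oleate loading, 100 µM; dosing: one dose, 6.5 µM compound; incubation: overnight exposure; signal: fluorescence imaging, 20x objective, two fields per well; read-out basis: % inhibition of corrected integrated BODIPY droplet signal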
SR-BI uptake up = activators of SR-BI mediated DiI-HDL uptake, primary screen, ldlA[mSR-BI] CHO cells, DiI fluorescence; 3 h; 100 = double the neutral-control signal; activation, % at 12.5 µM; 0.096% of 320,000 active; AID 504775, 2011;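 active means mean replicate activation of at least 60% and every replicate at or above 60%; inconclusive means mean or all-replicate condition met, but not both; inactive means mean below 60% and not all replicates reaching 60%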;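 further: 0% = median plate neutral-control signal and 100% = twice that signal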
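Material – SR-BI-overexpressing, LDLR-lacking CHO cells · Medium – BSA-supplemented, HEPES-buffered Ham's F12, pH 7.4 · Doses – single concentration · Times – compound with DiI-HDL co-incubation, 3 h at 37 °C · Measured by – bottom-read fluorescence, 550/595 nm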
The depositor's hits bear a star; ? = inconclusive; . = not tested or not shown. Rows were chosen to be rich in hits. Some 4.3% of all compounds tested hit in one or more screens of this group.

SMILES	AHR activator	CR mimetic SO	SMARCA2 act	SR-BI DiI inh	Hep lipid drop	SR-BI uptake up
Cc1cc(C(=O)CSc2nnc(N)s2)c(C)n1CCc1ccc(F)cc1	2.5	96.3	-1.6	62.4	.	-62.4
Cn1c(CSc2ncn[nH]2)nc2ccccc21	3.0	91.2	-0.3	-68.4	.	68.4*
CCCCNC(=O)C[C@H]1C[C@@]2(C(=O)OC)C(=C[C@H](C(C)C)O[C@@H]2C2CC2)N(Cc2cccc3ccccc23)C1=O	.	.	-2.4	.	.	.
O=[N+]([O-])c1cc(S(=O)(=O)Nc2ccc(Cl)cc2)ccc1N/N=C/c1ccncc1	9.4	110.6	-1.8	72.2*	7.3	-72.2
O=C(CCS(=O)(=O)c1ccc(Cl)cc1)Nc1ccc(F)cc1	1.0	92.3	-0.8	-19.1	9.2	19.1
NC(=O)Nc1ccc(C(=O)OCC(=O)Nc2cccc(S(=O)(=O)NC3=NCCC3)c2)cc1	-1.9	105.0	1.5	76.0*	.	-76.0
Cc1ccc2c(c1)/C(=N/OS(=O)(=O)c1ccccc1)CCS2	4.9	97.4	-1.9	-13.3	.	13.3
COc1ccc(Cl)cc1C(=O)NNC(=O)c1nn(C)c(=O)c2ccccc12	65.7*	95.7	-1.6	26.2	.	-26.2
CCCC[C@@H]1C(=O)N2N=Cc3cscc3[C@H]2N2N=Cc3cscc3[C@@H]12	.	.	-1.1	.	.	.
C=CCc1c(C)nc(C)nc1N/N=C/c1ccc(F)cc1	77.0*	98.2	-0.9	5.2	2.5	-5.2
c1ccc2c(c1)cnc1ccccc12	-3.5	88.7	2.2	1.2	1.4	-1.2
CCOc1ccc(NC(=O)CN(C)C(=O)c2cc([N+](=O)[O-])ccc2Sc2ccccc2)cc1OCC	.	.	-1.1	76.7*	.	-76.7
C[C@@H]1CN([C@H](C)CO)C(=O)c2cc(NC(=O)Nc3ccc(C(F)(F)F)cc3)ccc2O[C@H]1CN(C)S(=O)(=O)c1ccc(Cl)cc1	4.8	134.8	-1.4	-73.5	.	73.5*
COc1ccccc1C(=O)Nc1ccccc1SC	55.3*	79.9	1.4	2.9	-11.0	-2.9
COc1cc(NS(C)(=O)=O)c(OC)cc1NC(=O)c1ccccc1	9.8	79.8	2.1	40.8	4.8	-40.8
Cc1ccc(C2=N/C(=C/N3CCOCC3)C(=O)O2)cc1	57.2*	102.4	0.9	-3.8	-13.0	3.8
COc1ccc(C2CC(c3ccc(OC)cc3OC(C)=O)=NN2C(=O)c2ccccc2)cc1 (configuration not stated)	0.6	96.4	-3.2	7.6	2.5	-7.6
Cc1c(C(=O)N2CCc3ccccc3C2)oc2ccccc12	58.6*	111.7	5.4	17.3	7.5	-17.3
Cc1ccc2c(c1)-c1nc3ccccc3cc1C2=NC1CCCCC1	78.8*	90.1	9.5*	-27.4	-14.1	27.4
Cc1oc(-c2ccc(C(F)(F)F)cc2)nc1CN(Cc1ccccn1)C[C@@H]1CCC(=O)N1	75.2*	104.5	1.0	-11.6	-10.0	11.6
CCOc1cc(Br)cc(/C=N/NC(=O)c2cccnc2)c1O	34.5	101.3	-2.1	80.3*	.	-80.3
COC(=O)[C@]12C[C@H](CC(=O)NCCCN3CCCC3=O)C(=O)N(Cc3cccc4ccccc34)C1=C[C@H](C1CCCC1)O[C@@H]2C	.	.	-1.4	.	.	.
Cn1c(NC(=O)/C=C/c2ccccc2)cc(=O)n(C)c1=O	77.6*	102.4	2.1	-16.4	2.0	16.4
Cc1cc(C)c(NN=c2c(=O)c3ccccc3c2=O)c(C)c1	9.6	123.6	7.3	-58.6	0.8	58.6
COc1nc(-c2ccccc2)cc(-c2ccccc2)n1	63.2*	98.0	-0.6	35.2	2.4	-35.2
SMILES	AHR activator	CR mimetic SO	SMARCA2 act	SR-BI DiI inh	Hep lipid drop	SR-BI uptake up
Cc1ccc(C(=O)NC(C)c2ccc(-n3ccnc3)cc2)c(C)c1 (configuration not stated)	30.8	97.7	1.1	-16.7	-13.7	16.7
COc1ccc(/C=N/Nc2ncnc3c2[nH]c2ccccc23)c(OC)c1OC	72.2*	97.8	1.6	-3.1	-4.5	3.1
COc1cc2c(cc1OC)/C(=C/C(=O)c1ccc(F)cc1)NCC2	40.9	86.5	3.7	41.8	-16.0	-41.8
Cc1ccc2nc(SC(C)C(=O)Nc3cccc([N+](=O)[O-])c3)[nH]c2c1 (configuration not stated)	66.4*	110.3	-4.2	3.8	-5.9	-3.8
Cc1ccc(-c2nn3c(C)nnc3s2)cc1NC(=O)c1cccs1	28.8	99.1	0.3	20.1	10.6	-20.1
CCOC(=O)c1cc2c(=O)c3ccccc3oc2nc1C	3.7	99.9	7.3	-10.3	15.0	10.3
CCN1Cc2nnn(Cc3ccccc3)c2-c2cc(N3CCCC3)ccc2S1(=O)=O	.	.	-2.6	.	.	.
CC(C)C[C@H](NC(=O)c1ccc(Cl)cc1Cl)C(=O)N1CCC[C@H]1C(=O)NCc1ccccc1	.	.	0.8	.	.	.
COc1ccc(CCNc2nc(-c3sc(C)nc3C)cs2)cc1OC	52.4*	109.9	-3.4	8.0	.	-8.0
CCn1c2ccccc2c2cc(C=Nn3c(-c4ccccc4C)n[nH]c3=S)ccc21	.	.	-6.6	.	.	.
CC(C)C[C@@H]1COc2cc(Br)ccc2S(=O)(=O)N1Cc1cn(CCC2OCCCO2)nn1	.	.	-3.3	.	.	.
CCCCn1c(=N)n(CC(=O)O)c2ccccc21	1.9	99.0	-2.5	-21.2	-5.2	21.2
CC(NC(=O)C(NC(=O)OCc1ccccc1)C(C)O)C(=O)OCc1ccccc1 (configuration not stated)	.	.	-3.7	.	.	.
Clc1ccc(C2Nc3cccc4cccc(c34)N2)cc1	60.1*	97.3	-3.0	48.5	-10.5	-48.5
COc1cccc(-c2nn(C)c3sc(C(=O)N4CCN(c5ccccn5)CC4)cc23)c1	58.0*	94.8	.	-9.2	-16.5	9.2
O=C(N/N=C/c1ccc2c(c1)OCO2)c1cc2ccccc2o1	69.0*	108.1	-0.5	.	9.5	.
O=c1[nH]c(C(F)(F)F)nc2c1nc1n2CCC1	.	.	2.5	.	.	.
Cn1c(-c2ccsc2)c(-c2cccs2)c2cc(Br)ccc21	62.6*	91.8	-0.9	26.6	.	-26.6
CCN1C(=O)C(=O)N(CC(=O)c2cc(C)n(C3CC3)c2C)C1=O	0.0	111.4	4.1	9.7	.	-9.7
Cc1ccccc1CNC(=O)c1cccc2c1C(=O)N(Cc1cccnc1)C2	.	.	-4.5	.	.	.
COC(=O)[C@]12C[C@H](CC(=O)NCc3cccs3)C(=O)N(Cc3ccc(Cl)cc3Cl)C1=C[C@H](C(C)C)O[C@@H]2C1CC1	.	.	-3.0	.	.	.
COc1ccc(-c2cc(-c3ccc(Br)cc3)nc3ncnn23)cc1OC	53.9*	105.9	-0.5	42.9	6.6	-42.9
COc1ccc(CCN2C(=O)c3cccc4cccc(c34)C2=O)cc1OC	69.7*	86.2	1.6	31.7	.	-31.7
COc1ccc(CNCC#CC2=CCCCC2)c(OC)c1	.	.	0.5	.	.	.
COC(=O)c1ccsc1NS(C)(=O)=O	.	.	-7.1	.	.	.
O=C(O)COc1ccc(/C=N/NC(=O)c2ccc(-c3csc(Nc4ccc(Cl)cc4)n3)cc2)cc1	.	.	3.2	74.1*	-3.2	-74.1
CCOC(=O)c1c(NCc2ccccc2)n[nH]c1C	47.7*	108.5	-0.3	4.3	3.1	-4.3

Screening data: PubChem, several laboratories
